Experimental data as given in ChEMBL document CHEMBL4330056, “Synthesis and Cytotoxic and Antiviral Profiling of Pyrrolo- and Furo-Fused 7-Deazapurine Ribonucleosides” (J Med Chem, 2018).
Activity calls are given as the source filed them. The calls are words filed in the database; no cut-off is given here.

How the values were obtained:
CCRF-CEM [1] = assay: Antiproliferative activity against human CCRF-CEM cells after 3 days by MTS assay; type: functional, cell-based; details: 72 h
[2] = Antiproliferative activity against human CEM-DNR-bulk cells after 3 days by MTS assay; details: 72 h
[3] = Antiproliferative activity against human K562-TAX cells after 3 days by MTS assay; type: functional, cell-based; details: 72 h
HL-60 = assay: Antiproliferative activity against human HL60 cells after 72 hrs by XTT assay; type: functional, cell-based; details: HL-60, 72 h
HeLa S3 = assay: Antiproliferative activity against human HeLaS3 cells after 72 hrs by XTT assay; type: functional, cell-based; details: HeLa S3, 72 h
CCRF-CEM [4] = assay: Inhibition of RNA synthesis in human CCRF-CEM cells assessed as RNA synthesis level at 5 times IC50 concentration after 24 hrs by BrU incorporation assay (reference value: 49.89%); type: functional; parameters: scale not given: the % may be the effect or the level left
Adenosine kinase [5] = molecular target: T1, Adenosine kinase (Homo sapiens, UniProt P55263); assay: Substrate activity at recombinant human ADK assessed as compound phosphorylation at 50 uM after 20 mins in presence of [3H]-adenosine by UPLC; type: ADME
T1 sequence (P55263 whole entry): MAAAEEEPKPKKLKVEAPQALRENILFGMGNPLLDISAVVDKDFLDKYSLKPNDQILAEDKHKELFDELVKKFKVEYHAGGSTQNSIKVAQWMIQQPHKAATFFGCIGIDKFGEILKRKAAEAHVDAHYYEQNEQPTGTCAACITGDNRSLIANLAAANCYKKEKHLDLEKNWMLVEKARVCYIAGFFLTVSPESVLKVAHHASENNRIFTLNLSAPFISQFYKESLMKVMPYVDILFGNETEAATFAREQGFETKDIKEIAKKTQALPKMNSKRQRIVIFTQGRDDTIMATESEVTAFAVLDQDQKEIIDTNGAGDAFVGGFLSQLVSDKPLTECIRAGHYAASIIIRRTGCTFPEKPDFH

[6] = Mitochondrial toxicity in human OCI-AML2 cells assessed as reduction in oxidative phosphorylation-based viability after 72 hrs by CellTiterGlo assay; type: cell-based
How it was run: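 OCI-AML2 leukemia cells, which rely on mitochondrial OXPHOS, treated for 3 days in a survival assay; IC50 reported.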

OCI-AML2 [7] = assay: Mitochondrial toxicity in human OCI-AML2 cells assessed as inhibition of MT-CO2 gene expression at 1 to 5 times IC50 after 24 to 72 hrs by RT-PCR analysis; type: cell-based
How it was run: (§1)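 Expression of the mitochondrial genes MT-CO2 and MT-ND1 measured.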

Influenza A virus = assay: Antiviral activity against Influenza A virus (A/Mexico/4108/2009(H1N1)) infected in MDCK cells assessed as inhibited virus-induced cytopathic effect incubated for 2 days by XTT assay; type: functional, organism-based
Coxsackievirus B3 = assay: Antiviral activity against Human coxsackie B3 Nancy infected in human HeLa cells assessed as inhibited virus-induced cytopathic effect incubated for 2 days by XTT assay; type: functional, organism-based
OCI-AML2 [8] = assay: Mitochondrial toxicity in human OCI-AML2 cells assessed as inhibition of MT-ND1 gene expression at 1 to 5 times IC50 after 24 to 72 hrs by RT-PCR analysis; type: cell-based; how it was run: as §1
CCRF-CEM [9] = assay: RNA incorporation activity in human CCRF-CEM assessed as NMP content per microgram of nucleic acid at 3.52 uM after 2.5 hrs by […]; type: functional
How it was run: (§2)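 CCRF-CEM cells exposed to nucleoside for 2.5 h, then harvested at once. RNA and DNA isolated separately and enzymatically digested; nucleoside content of each nucleic acid fraction quantified by HPLC-MS.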

CCRF-CEM [10] = assay: DNA incorporation activity in human CCRF-CEM assessed as NMP content per microgram of nucleic acid at 3.52 uM after 2.5 hrs by […]; type: functional; how it was run: as §2
DNA = assay: Induction of DNA damage in human U2OS cells transfected with 53BP1-GFP fusion gene assessed as increase in number of foci per nucleus at 1 to 5 times IC50 concentration measured at 1 hr intervals for 11 hrs by fluorescence-based assay; type: functional, cell-based
How it was run: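 U2OS osteosarcoma reporter line stably expressing 53BP1-GFP treated up to 11 h, with etoposide as the double-strand-break reference. 53BP1 foci in nuclei imaged by confocal microscopy (40× objective).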

Adenosine kinase [11] = molecular target: T1, Adenosine kinase; assay: Drug metabolism in human BJ cells assessed as ADK-mediated compound phosphorylation by measuring parent compound level per 5x10^5 cells at 1 umol/L after 1 hr by UPLC-MS/MS analysis; type: ADME, cell-based; details: 1 µM
How it was run: (§3)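 BJ (normal) and HCT116 (malignant) cells exposed to nucleoside at 1 or 10 μmol/L for 1 or 3 h. Intracellular nucleoside and its monophosphate quantified against synthetic monophosphate standards. Values given as pmol per 5 × 10^5 cells.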

Adenosine kinase [12] = molecular target: T1, Adenosine kinase; assay: Drug metabolism in human HCT116 cells assessed as ADK-mediated compound phosphorylation by measuring parent compound level per 5x10^5 cells at 1 umol/L after 1 hr by UPLC-MS/MS analysis; type: ADME, cell-based; details: 1 µM; how it was run: as §3
Adenosine kinase [13] = molecular target: T1, Adenosine kinase; assay: Drug metabolism in human BJ cells assessed as ADK-mediated compound phosphorylation by measuring parent compound level per 5x10^5 cells at 1 umol/L after 3 hrs by UPLC-MS/MS analysis; type: ADME, cell-based; details: 1 µM; how it was run: as §3
Adenosine kinase [14] = molecular target: T1, Adenosine kinase; assay: Drug metabolism in human HCT116 cells assessed as ADK-mediated compound phosphorylation by measuring parent compound level per 5x10^5 cells at 1 umol/L after 3 hrs by UPLC-MS/MS analysis; type: ADME, cell-based; details: 1 µM; how it was run: as §3
Adenosine kinase [15] = molecular target: T1, Adenosine kinase; assay: Drug metabolism in human BJ cells assessed as ADK-mediated compound phosphorylation by measuring parent compound level per 5x10^5 cells at 10 umol/L after 1 hr by UPLC-MS/MS analysis; type: ADME, cell-based; details: 10 µM; how it was run: as §3
Adenosine kinase [16] = molecular target: T1, Adenosine kinase; assay: Drug metabolism in human HCT116 cells assessed as ADK-mediated compound phosphorylation by measuring parent compound level per 5x10^5 cells at 10 umol/L after 1 hr by UPLC-MS/MS analysis; type: ADME, cell-based; details: 10 µM; how it was run: as §3
Adenosine kinase [17] = molecular target: T1, Adenosine kinase; assay: Drug metabolism in human BJ cells assessed as ADK-mediated compound phosphorylation by measuring parent compound level per 5x10^5 cells at 10 umol/L after 3 hrs by UPLC-MS/MS analysis; type: ADME, cell-based; details: 10 µM; how it was run: as §3
Adenosine kinase [18] = molecular target: T1, Adenosine kinase; assay: Drug metabolism in human HCT116 cells assessed as ADK-mediated compound phosphorylation by measuring parent compound level per 5x10^5 cells at 10 umol/L after 3 hrs by UPLC-MS/MS analysis; type: ADME, cell-based; details: 10 µM; how it was run: as §3
CCRF-CEM [19] = assay: RNA incorporation activity in human CCRF-CEM assessed as NMP content per microgram of nucleic acid at 4.48 uM after 2.5 hrs […]; type: functional
CCRF-CEM [20] = assay: DNA incorporation activity in human CCRF-CEM assessed as NMP content per microgram of nucleic acid at 4.48 uM after 2.5 hrs by […]; type: functional; how it was run: as §2
CCRF-CEM [21] = assay: DNA incorporation activity in human CCRF-CEM assessed as dMP content per microgram of nucleic acid at 4.48 uM after 2.5 hrs […]; type: functional
OCI-AML2 [22] = assay: Mitochondrial toxicity in human OCI-AML2 cells assessed as effect on ATP5A protein expression at 1 to 5 times IC50 after 24 to 72 hrs by Western blot analysis; type: cell-based
OCI-AML2 [23] = assay: Mitochondrial toxicity in human OCI-AML2 cells assessed as effect on UQCRC2 protein expression at 1 to 5 times IC50 after 24 to 72 hrs by Western blot analysis; type: cell-based
OCI-AML2 [24] = assay: Mitochondrial toxicity in human OCI-AML2 cells assessed as reduction in CO2 protein expression at 1 to 5 times IC50 after 24 to 72 hrs by Western blot analysis; type: cell-based
OCI-AML2 [25] = assay: Mitochondrial toxicity in human OCI-AML2 cells assessed as reduction in SDHB protein expression at 1 to 5 times IC50 after 24 to 72 hrs by Western blot analysis; type: cell-based

Structure (SMILES) | IC50 (CCRF-CEM [1]) [nM] | IC50 [2] [nM] | IC50 [3] [nM] | IC50 (HL-60) [nM] | IC50 (HeLa S3) [nM] | Activity (CCRF-CEM [4]) [%] | Activity (Adenosine kinase [5]) [%] | IC50 at 72 h [6] [nM] | inhibition (INH) (OCI-AML2 [7]) [%] | Activity (Influenza A virus) | Activity (Coxsackievirus B3) | inhibition (INH) (OCI-AML2 [8]) [%] | Activity (DNA) | Drug metabolism (Adenosine kinase [11]) [pmol] | Drug metabolism (Adenosine kinase [12]) [pmol] | Drug metabolism (Adenosine kinase [13]) [pmol] | Drug metabolism (Adenosine kinase [14]) [pmol] | Drug metabolism (Adenosine kinase [15]) [pmol] | Drug metabolism (Adenosine kinase [16]) [pmol] | Drug metabolism (Adenosine kinase [17]) [pmol] | also measured
CSc1ncnc2c1c1occc1n2[C@@H]1O[C@H](CO)[C@@H](O)[C@H]1O | 140 | 5570 | 2700 | 290 | 2960 | 6.55 | 56 | 190 | 50 | inactive | inactive | 50 |  |  |  |  |  |  |  |  | 
Cc1ncnc2c1c1c(ccn1C)n2[C@@H]1O[C@H](CO)[C@@H](O)[C@H]1O | 210 | > 50000 | > 50000 | 1510 | 1190 | 35.91 | 42 |  |  | inactive | inactive |  | Active | 87.1 | 54.04 | 173.96 | 136.87 | 220.71 | 450.1 | 753.01 | Activity (CCRF-CEM [9]): 3.74 fmol; Activity (CCRF-CEM [10]): 14.1 fmol; Drug metabolism (Adenosine kinase [18]): 476.53 pmol
Cc1ncnc2c1c1occc1n2[C@@H]1O[C@H](CO)[C@@H](O)[C@H]1O | 240 | > 50000 | 6930 | 1200 | 2210 | 0.61 | 48 | 340 | 50 | inactive | inactive | 50 | Active | 155.12 | 27.92 | 247.21 | 66.31 | 338.91 | 119.93 | 464.66 | Activity (CCRF-CEM [19]): 3.4 fmol; Activity (CCRF-CEM [20]): 14.3 fmol; Activity (CCRF-CEM [21]): 15.4 fmol; Drug metabolism (Adenosine kinase [18]): 177.9 pmol; Activity (OCI-AML2 [22]): Non-Toxic; Activity (OCI-AML2 [23]): Non-Toxic; Activity (OCI-AML2 [24]): Toxic; Activity (OCI-AML2 [25]): Toxic
